{"source": "ChEMBL document CHEMBL4342434", "about": "“Identification of HUHS190, a human naftopidil metabolite, as a novel anti-bladder cancer drug” (Bioorg Med Chem Lett, 2020)", "key": {"[1]": {"test_system": "HEK293", "experiment": "Cytotoxicity against human HEK293 cells assessed as reduction in cell viability incubated for 48 hrs by MTT assay", "type": "cell-based", "conditions": "HEK293, 48 h", "outline": "(§1)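 Growth inhibition was measured in vitro on human lines: HEK293 (embryonic kidney), PNT1A (normal prostate epithelium immortalized with SV40), PC3 and DU145 (prostate cancer), KK47 and T24 (bladder carcinoma) and 786-O (kidney carcinoma). IC50 in µM was taken from dose–response curves for each cell line.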"}, "[2]": {"test_system": "786-0", "experiment": "Antiproliferative activity against human 786-O cells assessed as reduction in cell viability incubated for 48 hrs by MTT assay", "type": "functional, cell-based", "conditions": "786-0, 48 h", "outline": "as §1"}, "[3]": {"test_system": "PC-3", "experiment": "Antiproliferative activity against human PC3 cells assessed as reduction in cell viability incubated for 48 hrs by MTT assay", "type": "functional, cell-based", "conditions": "PC-3, 48 h", "outline": "as §1"}, "[4]": {"test_system": "DU-145", "experiment": "Antiproliferative activity against human DU145 cells assessed as reduction in cell viability incubated for 48 hrs by MTT assay", "type": "functional, cell-based", "conditions": "DU-145, 48 h", "outline": "as §1"}, "[5]": {"test_system": "T-24", "experiment": "Antiproliferative activity against human T24 cells assessed as reduction in cell viability incubated for 48 hrs by MTT assay", "type": "functional, cell-based", "conditions": "T-24, 48 h", "outline": "as §1"}, "[6]": {"test_system": "PNT1A", "experiment": "Cytotoxicity against human PNT1A cells assessed as reduction in cell viability incubated for 48 hrs by MTT assay", "type": "cell-based", "outline": "as §1"}, "[7]": {"test_system": "KK-47 cell line", "experiment": "Antiproliferative activity against human KK47 cells assessed as reduction in cell viability incubated for 48 hrs by MTT assay", "type": "functional, cell-based", "conditions": "KK-47, 48 h", "outline": "as §1"}, "[8]": {"experiment": "Toxicity in C57BL/6 mouse bladder cancer model xenografted with mouse MB49 cells at 50 mg/ml dosed via intravesical instillation through catheter for 2 hrs and measured for 28 days", "type": "organism-based", "conditions": "in vivo, other", "outline": "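[…] model: a small number of MB49 cells (C57BL/6-derived) were injected by needle into the bladder smooth muscle of C57BL/6 mice after laparotomy under anaesthesia. Compound at 50 mg/mL was then given once by intravesical instillation and kept for 2 h. Day 0 was implantation/dosing, and survival was followed for 4 weeks. Saline, BCG (2 mg/mL) and pirarubicin (1 mg/mL) served as comparators.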"}, "[9]": {"experiment": "Cmax in Sprague-Dawley rat at 32 mg/kg, po measured after 15 mins by HPLC analysis", "type": "ADME, organism-based", "parameters": "dose 32 mg/kg, route oral", "conditions": "in vivo"}, "[10]": {"experiment": "AUC (0 to 6 hrs) in Sprague-Dawley rat at 32 mg/kg, po measured upto 6 hrs by HPLC analysis", "type": "ADME, organism-based", "parameters": "dose 32 mg/kg, time < 6 hr, route oral", "conditions": "in vivo"}, "[11]": {"experiment": "Antitumor activity against mouse MB49 cells xenografted in C57BL/6 mouse bladder cancer model assessed as death rate at 50 mg/ml dosed via intravesical instillation through catheter for 2 hrs and measured after 28 days relative to control", "type": "functional", "outline": "(§2)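 MB49 cells (C57BL/6-derived) were injected by needle into the bladder smooth-muscle layer of anaesthetised C57BL/6 mice after laparotomy. The same day (day 0), a single intravesical instillation was given and held in the bladder for 2 h, with saline as the control. Deaths were recorded over 4 weeks, to day 28.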"}, "[12]": {"experiment": "Antiproliferative activity against mouse MB49 cells assessed as reduction in cell viability after 72 hrs by WST-8 assay", "type": "functional, cell-based", "conditions": "MB49, 72 h"}, "[13]": {"experiment": "Antiproliferative activity against C3H mouse MBT2 cells assessed as reduction in cell viability", "type": "functional, cell-based"}, "[14]": {"experiment": "Antitumor activity against mouse MB49 cells xenografted in C57BL/6 mouse bladder cancer model assessed as death rate at 1 mg/ml dosed via intravesical instillation through catheter for 2 hrs and measured after 28 days relative to control", "type": "functional", "outline": "as §2"}, "[15]": {"test_system": "L5178Y", "experiment": "Antiproliferative activity against mouse L5178Y cells assessed as reduction in cell viability", "type": "functional, cell-based"}}, "data": [{"smiles": "Oc1ccccc1N1CCN(CC(O)COc2ccc(O)c3ccccc23)CC1", "note": "(stereo not drawn)", "values": [{"measurement": "IC50", "setting": "[1]", "value": "> 50", "unit": "µM"}, {"measurement": "IC50", "setting": "[2]", "value": 9.7, "unit": "µM"}, {"measurement": "IC50", "setting": "[3]", "value": 26.1, "unit": "µM"}, {"measurement": "IC50", "setting": "[4]", "value": "> 50", "unit": "µM"}, {"measurement": "IC50", "setting": "[5]", "value": 14.8, "unit": "µM"}, {"measurement": "IC50", "setting": "[6]", "value": 37.4, "unit": "µM"}, {"measurement": "IC50", "setting": "[7]", "value": 33, "unit": "µM"}]}, {"smiles": "COc1ccccc1N1CCN(CC(O)COc2ccc(O)c3ccccc23)CC1", "note": "(stereo not drawn)", "values": [{"measurement": "IC50", "setting": "[1]", "value": "> 50", "unit": "µM"}, {"measurement": "IC50", "setting": "[2]", "value": 46.9, "unit": "µM"}, {"measurement": "IC50", "setting": "[3]", "value": 28, "unit": "µM"}, {"measurement": "IC50", "setting": "[4]", "value": 35.1, "unit": "µM"}, {"measurement": "IC50", "setting": "[5]", "value": 16.1, "unit": "µM"}, {"measurement": "IC50", "setting": "[6]", "value": 34.9, "unit": "µM"}, {"measurement": "IC50", "setting": "[7]", "value": 17.6, "unit": "µM"}]}, {"smiles": "Oc1ccccc1N1CCN(CC(O)COc2cccc3ccccc23)CC1", "note": "(stereo not drawn)", "values": [{"measurement": "IC50", "setting": "[1]", "value": "> 50", "unit": "µM"}, {"measurement": "IC50", "setting": "[2]", "value": 18.7, "unit": "µM"}, {"measurement": "IC50", "setting": "[3]", "value": 21.7, "unit": "µM"}, {"measurement": "IC50", "setting": "[4]", "value": 18, "unit": "µM"}, {"measurement": "IC50", "setting": "[5]", "value": 18, "unit": "µM"}, {"measurement": "IC50", "setting": "[6]", "value": 22.2, "unit": "µM"}, {"measurement": "IC50", "setting": "[7]", "value": 18.9, "unit": "µM"}]}, {"smiles": "Oc1ccc(N2CCN(CC(O)COc3ccc(O)c4ccccc34)CC2)c(O)c1", "note": "(stereo not drawn)", "values": [{"measurement": "IC50", "setting": "[1]", "value": 40.4, "unit": "µM"}, {"measurement": "IC50", "setting": "[2]", "value": 18.5, "unit": "µM"}, {"measurement": "IC50", "setting": "[3]", "value": 17.7, "unit": "µM"}, {"measurement": "IC50", "setting": "[4]", "value": 20.3, "unit": "µM"}, {"measurement": "IC50", "setting": "[5]", "value": 15.6, "unit": "µM"}, {"measurement": "IC50", "setting": "[6]", "value": 17.1, "unit": "µM"}, {"measurement": "IC50", "setting": "[7]", "value": 17.9, "unit": "µM"}]}, {"smiles": "Oc1ccc(N2CCN(CC(O)COc3cccc4ccccc34)CC2)c(O)c1", "note": "(stereo not drawn)", "values": [{"measurement": "IC50", "setting": "[1]", "value": "> 50", "unit": "µM"}, {"measurement": "IC50", "setting": "[2]", "value": 17.5, "unit": "µM"}, {"measurement": "IC50", "setting": "[3]", "value": 30.3, "unit": "µM"}, {"measurement": "IC50", "setting": "[4]", "value": 11.6, "unit": "µM"}, {"measurement": "IC50", "setting": "[5]", "value": 13.4, "unit": "µM"}, {"measurement": "IC50", "setting": "[6]", "value": 29.9, "unit": "µM"}, {"measurement": "IC50", "setting": "[7]", "value": 9.6, "unit": "µM"}]}, {"smiles": "COc1cc(O)ccc1N1CCN(CC(O)COc2cccc3ccccc23)CC1", "note": "(stereo not drawn)", "values": [{"measurement": "IC50", "setting": "[1]", "value": "> 50", "unit": "µM"}, {"measurement": "Activity", "setting": "[8]", "value": "Non-Toxic"}, {"measurement": "IC50", "setting": "[2]", "value": 11.4, "unit": "µM"}, {"measurement": "IC50", "setting": "[3]", "value": 24.4, "unit": "µM"}, {"measurement": "Cmax", "setting": "[9]", "value": 397, "unit": "ng/mL"}, {"measurement": "IC50", "setting": "[4]", "value": 17.2, "unit": "µM"}, {"measurement": "AUC(0-t) at 6 h", "setting": "[10]", "value": 204, "unit": "ng·h/mL"}, {"measurement": "IC50", "setting": "[5]", "value": 10.5, "unit": "µM"}, {"measurement": "mortality", "setting": "[11]", "value": 30, "unit": "%"}, {"measurement": "IC50", "setting": "[6]", "value": "> 50", "unit": "µM"}, {"measurement": "IC50", "setting": "[7]", "value": 11.8, "unit": "µM"}, {"measurement": "IC50", "setting": "[12]", "value": 12, "unit": "µM"}]}, {"smiles": "COc1cccc2c1C(=O)c1c(O)c3c(c(O)c1C2=O)C[C@@](O)(C(=O)CO)C[C@@H]3O[C@H]1C[C@H](N)[C@H](O[C@@H]2CCCCO2)[C@H](C)O1", "note": "[PIRARUBICIN]", "values": [{"measurement": "IC50", "setting": "[13]", "value": 0.022, "unit": "µM"}, {"measurement": "mortality", "setting": "[14]", "value": "70 - 80%"}, {"measurement": "IC50", "setting": "[15]", "value": 0.023, "unit": "µM"}, {"measurement": "IC50", "setting": "[12]", "value": 0.022, "unit": "µM"}]}, {"smiles": "COc1cc(O)ccc1N1CCN(CC(O)COc2ccc(O)c3ccccc23)CC1", "note": "(stereo not drawn)", "values": [{"measurement": "IC50", "setting": "[1]", "value": "> 50", "unit": "µM"}, {"measurement": "IC50", "setting": "[2]", "value": 38.7, "unit": "µM"}, {"measurement": "IC50", "setting": "[3]", "value": 45.7, "unit": "µM"}, {"measurement": "IC50", "setting": "[4]", "value": "> 50", "unit": "µM"}, {"measurement": "IC50", "setting": "[5]", "value": 37.4, "unit": "µM"}, {"measurement": "IC50", "setting": "[6]", "value": 37.2, "unit": "µM"}, {"measurement": "IC50", "setting": "[7]", "value": "> 50", "unit": "µM"}]}, {"smiles": "COc1ccccc1N1CCN(CC(O)COc2cccc3ccccc23)CC1", "note": "(stereo not drawn) [NAFTOPIDIL]", "values": [{"measurement": "IC50", "setting": "[1]", "value": 47.3, "unit": "µM"}, {"measurement": "IC50", "setting": "[2]", "value": 13.3, "unit": "µM"}, {"measurement": "IC50", "setting": "[3]", "value": 31.2, "unit": "µM"}, {"measurement": "Cmax", "setting": "[9]", "value": 110, "unit": "ng/mL"}, {"measurement": "IC50", "setting": "[4]", "value": 21.1, "unit": "µM"}, {"measurement": "AUC(0-t) at 6 h", "setting": "[10]", "value": 202, "unit": "ng·h/mL"}, {"measurement": "IC50", "setting": "[5]", "value": 18.5, "unit": "µM"}, {"measurement": "IC50", "setting": "[6]", "value": 27, "unit": "µM"}, {"measurement": "IC50", "setting": "[7]", "value": 19, "unit": "µM"}, {"measurement": "IC50", "setting": "[12]", "value": 23, "unit": "µM"}]}]}
